Measurements from different studies.
Protocols differ between the studies behind these lines.
Target: Serine/threonine-protein kinase PAK 4 (PAK4, Homo sapiens, UniProt O96013)

`N#CCCc1ccc2c(c1)-c1[nH]c3ccc([N+](=O)[O-])cc3c1CC(=O)N2` has a remaining signal of 86.4% (cell-free assay; 0.5 µM).
The remaining activity of `Cc1[nH]c(/C=C2\C(=O)Nc3ccc(F)cc32)c(C)c1C(=O)N[C@H]1CCN(C(=O)N(C)C)C1` is reported as 105% (enzyme activity; inhibitor; 1 µM).
The remaining activity of `O=C(Nc1cnn(-c2csc(C(=O)NC3COC3)c2)c1)Nc1c(F)cccc1Cl` is reported as 107% (enzyme activity; inhibitor; 5 µM).
For `COc1cc(Nc2cnc(C#N)c(O[C@H](C)CN(C)C)n2)ncc1-c1cnn(C)c1`, the remaining activity was 87% (enzyme activity; inhibitor; radiometric; 1 µM).
The inhibition of `CNC(=O)c1cc(Oc2ccc(NC(=O)Nc3ccc(Cl)c(C(F)(F)F)c3)cc2)ccn1` is reported as -9% (enzyme activity; inhibitor; 10 µM).
`CS(=O)(=O)Nc1cccc(-c2csc(NC(=O)CSc3nc4nccnc4c(=O)n3CCc3ccccc3)n2)c1` has an inhibition of 4% (enzyme activity; inhibitor; 10 µM).
For `CCc1ccccc1C(=O)Nc1n[nH]c2c(C)c(F)c(C3C(C#N)=C(C)N(C)C(C)=C3C#N)cc12`, the remaining binding was 100% (cell-free assay; competition with immobilised ligand; 1 µM).
`Cc1ccc(Nc2nccc(N(C)c3ccc4c(C)n(C)nc4c3)n2)cc1S(N)(=O)=O` gave an inhibition of -17% (enzyme activity; inhibitor; 0.3 µM).
The remaining activity of `Cc1ccc(C(=O)Nc2ccc(CN3CCN(C)CC3)c(C(F)(F)F)c2)cc1C#Cc1cnc2cccnn12` is reported as 91% (enzyme activity; inhibitor; 23.5 nM).
With `Nc1nc(NC2CCCCC2)sc1C(=O)c1ccccc1` the remaining activity was 88% (enzyme activity; inhibitor; 10 µM).
For `Nc1cnc(N2CCc3cc(S(=O)(=O)Nc4c(F)cc(Cl)cc4F)cc(N4CCCC4=O)c32)nc1`, the remaining binding was 89% (cell-free assay; competition with immobilised ligand; 1 µM).
With `Cc1cc(NC(=O)c2cccc3cc(-c4cccc5[nH]nc(N)c45)ccc23)ccc1F` the activity vs control was 97% (enzyme activity; inhibitor; 0.1 µM).
With `COc1cc(Cl)c(C(=O)N[C@@H](CN[C@H]2CC[C@@H](N)CC2)Cc2ccc(C#N)cc2)cc1-c1ccc(CN[C@H](C)c2ccc(C)cc2)o1` the remaining activity was 102% (enzyme activity; inhibitor; 1 µM).
The inhibition of `CN(c1ncccc1CNc1nc(Nc2ccc3c(c2)CC(=O)N3)ncc1C(F)(F)F)S(C)(=O)=O` is reported as 88.5% (enzyme activity; inhibitor; 1 µM).
`CS(=O)(=O)N1CCCC(NC(=O)[C@H](CCC2CCCCC2)NC(=O)c2ccc(CNc3ncnc4c3nnn4-c3ccccc3)cc2)C1` (stereo partly shown) has a remaining binding of 100% (cell-free assay; competition with immobilised ligand; 0.1 µM).
With `FC(F)(F)Oc1cccc(-c2cnc3ccc(-c4ccncc4)nn23)c1` the activity vs control was 64% (enzyme activity; inhibitor; radiometric; 5 µM).
For `Cc1c[nH]c2nccc(Oc3c(F)cc(Nc4cc(Cl)nc(N)n4)cc3F)c12`, the remaining binding was 100% (cell-free assay; competition with immobilised ligand; 0.1 µM).
For `O=C(Nc1cnn(-c2csc(C(=O)NC3COC3)c2)c1)Nc1ccccc1Cl`, the remaining activity was 98.9% (enzyme activity; inhibitor; 5 µM).
For `Cc1cnc(NC2CCOCC2)nc1-n1cnc(C(=O)NC(CN)c2cc(F)cc(Cl)c2)c1` (stereo not shown), the remaining activity was 96% (enzyme activity; inhibitor; radiometric; 1 µM).
`CCN(CC)CCNC(=O)c1c(C)[nH]c(/C=C2\C(=O)Nc3ccc(F)cc32)c1C` gave a remaining activity of 82% (enzyme activity; inhibitor; 1 µM).
For `CCCS(=O)(=O)Nc1ccc(F)c(C(=O)c2c[nH]c3ncc(-c4ccc(Cl)cc4)cc23)c1F`, the inhibition was < 10% (enzyme activity; inhibitor; 1 µM).
With `CCN(CC)CCNC(=O)c1c(C)[nH]c(/C=C2\C(=O)Nc3ccc(F)cc32)c1C` the inhibition was 55% (enzyme activity; inhibitor; 10 µM).
`O=C1NC(=O)c2cc(Nc3ccc(F)cc3)c(Nc3ccc(F)cc3)cc21` gave a remaining signal of 95.1% (cell-free assay; 0.5 µM).
With `CSc1cccnc1N1CCN(Cc2nc3ccccc3[nH]2)CC1` the remaining binding was 100% (cell-free assay; competition with immobilised ligand; 1 µM).
`O=C1Nc2ccc(Cl)cc2C1=Cc1cc(Cl)c(O)c(Cl)c1` gave a remaining signal of 88.7% (cell-free assay; 0.5 µM).
`Nc1ncnc2occ(-c3ccc(NC(=O)Nc4cc(C(F)(F)F)ccc4F)cc3)c12` has a remaining signal of 61% (cell-free assay; inhibitor; 20 µM).
`COc1cc(-c2cc(-c3ccc(N4CCNCC4)cc3)cnc2C)cc(OC)c1OC` has an inhibition of 4% (enzyme activity; inhibitor; 1 µM).
With `Oc1cccc(-c2nc(N3CCOCC3)c3oc4ncccc4c3n2)c1` the remaining activity was 70% (enzyme activity; inhibitor; 10 µM).
For `CN(C(=O)c1ccccc1)c1cc(N(C)c2ccc3c(c2)CCc2ccc(C(=O)NCCN4CCOCC4)cc2C3=O)ccc1F`, the remaining binding was 83% (cell-free assay; competition with immobilised ligand; 1 µM).
For `C=CC(=O)Nc1cc(Nc2nccc(Nc3cc(Cl)c(F)cc3C(C)(C)O)n2)c(OC)cc1N1CC[C@@H](N(C)C)C1`, the inhibition was 5% (enzyme activity; inhibitor; 1 µM).
With `COc1cccc(CNC(=O)c2nc3scc(COCc4ccc(C(=O)O)cc4)c3c(=O)[nH]2)c1` the remaining binding was 100% (cell-free assay; competition with immobilised ligand; 1 µM).
For `CC(C)(C)c1nc2c(s1)c1nc(N)ncc1c1ccc(NS(=O)(=O)c3c(F)cccc3F)c(F)c12`, the remaining activity was 86% (enzyme activity; inhibitor; radiometric; 1 µM).
The remaining binding of `c1ccc(N2CCN(Cc3nc4ccccc4[nH]3)CC2)nc1` is reported as 93% (cell-free assay; competition with immobilised ligand; 1 µM).
With `CCCOc1ccc(OC)c(F)c1C(=O)c1ccc(C(=O)N[C@@H]2CNC[C@H]2NC(=O)c2ccc3[nH]ncc3c2)cc1` the remaining activity was 90% (enzyme activity; inhibitor; 10 µM).
